Source: ChEMBL document CHEMBL4732269, “Design, Synthesis, and Biological Evaluation of Imidazopyridines as PD-1/PD-L1 Antagonists” (ACS Med Chem Lett, 2021)
Active and inactive are the calls of the source. No cut-off for these calls is given here.

How the values were obtained:
Format in all cases: protein-complex assay
[1] = target: T1, Programmed cell death protein 1/Programmed cell death 1 ligand 1 (Homo sapiens, UniProt Q15116+Q9NZQ7); assay: Antagonist activity at PD1/PD-L1 (unknown origin) assessed as disruption of PD-1/PD-L1 complex by measuring PD-L1 dimerization at 50 uM measured after 2 hrs by HTRF assay
T1 sequence (Q15116 whole entry): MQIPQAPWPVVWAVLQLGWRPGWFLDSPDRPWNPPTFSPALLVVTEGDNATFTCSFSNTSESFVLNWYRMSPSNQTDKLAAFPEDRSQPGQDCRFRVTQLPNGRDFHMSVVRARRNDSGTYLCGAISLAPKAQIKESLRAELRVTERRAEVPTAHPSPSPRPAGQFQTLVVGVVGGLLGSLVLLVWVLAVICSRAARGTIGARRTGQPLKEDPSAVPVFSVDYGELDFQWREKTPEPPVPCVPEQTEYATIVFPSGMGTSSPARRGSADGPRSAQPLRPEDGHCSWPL
T1 sequence (Q9NZQ7 whole entry): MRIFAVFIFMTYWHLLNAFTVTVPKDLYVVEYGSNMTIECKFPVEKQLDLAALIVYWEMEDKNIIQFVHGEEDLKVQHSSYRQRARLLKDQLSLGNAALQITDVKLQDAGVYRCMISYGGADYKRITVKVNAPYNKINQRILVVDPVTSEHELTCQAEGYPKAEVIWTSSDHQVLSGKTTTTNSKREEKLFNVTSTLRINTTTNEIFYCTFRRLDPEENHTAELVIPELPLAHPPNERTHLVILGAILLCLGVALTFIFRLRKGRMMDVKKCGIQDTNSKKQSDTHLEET

[2] = target: T2, Programmed cell death protein 1/Programmed cell death 1 ligand 1 (Homo sapiens, UniProt Q9NZQ7); assay: Antagonist activity at PD1/PD-L1 (unknown origin) assessed as disruption of PD-1/PD-L1 complex by measuring PD-L1 dimerization measured after 2 hrs by HTRF assay
T2 sequence (Q15116 whole entry): as the sequence (Q15116 whole entry) above
T2 sequence (Q9NZQ7 whole entry): as the sequence (Q9NZQ7 whole entry) above
How it was run: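 PD-1/PD-L1 binding measured by HTRF with a commercial kit following the kit protocol, at 20 μL final volume. Each compound was run as its own dilution series, and plates were incubated 2 h at RT before the TR-FRET read. Signals were background-subtracted on the negative control and normalized to the positive control. Averaged data were fitted with a normalized Hill equation to give the IC50.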

[3] = target: T1, Programmed cell death protein 1/Programmed cell death 1 ligand 1; assay: Antagonist activity at PD1/PD-L1 (unknown origin) assessed as disruption of PD-1/PD-L1 complex by measuring PD-L1 dimerization by 1H-NMR analysis; conditions: filed as antagonist
How it was run: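 PD-L1 was expressed in E. coli BL21 (DE3) as inclusion bodies, then refolded by drop-wise dilution into 0.1 M Tris pH 8.0, 1 M L-Arg HCl, 2 mM EDTA, and 0.25 mM each of oxidized and reduced glutathione. It was dialyzed against 10 mM Tris pH 8.0 with 20 mM NaCl. Final size-exclusion chromatography was run in PBS pH 7.4 for NMR.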

[4] = target: T1, Programmed cell death protein 1/Programmed cell death 1 ligand 1; assay: Antagonist activity at human PD1/PD-L1
[5] = target: T2, Programmed cell death protein 1/Programmed cell death 1 ligand 1; assay: Antagonist activity at human PD1/PD-L1 preincubated with PD-L1 for 1 hr followed by incubation with PD1 for 1 hr by ELISA
[6] = target: T1, Programmed cell death protein 1/Programmed cell death 1 ligand 1; assay: Antagonist activity at PD1/PD-L1 (unknown origin)

SMILES: Cc1c(COc2ccc3nc([C@@H](N)CO)c(NCc4ccccc4)n3c2)cccc1-c1ccccc1
- Activity [1]: inactive

SMILES: Cc1c(COc2ccc3nc(CN)c(NCCc4ccccc4)n3c2)cccc1-c1ccccc1
- IC50 [2]: 16.8 µM
- Activity [3]: Active
- Activity ([1]; filed as antagonist): Active

SMILES: Cc1c(COc2ccc3nc(CN)c(NCCc4ccccc4)n3c2)cccc1-c1ccc(F)cc1
- Activity [1]: inactive

SMILES: Cc1c(COc2ccc3nc(CN)c(NCc4cccc(C#N)c4)n3c2)cccc1-c1ccc(F)cc1
- Activity [1]: inactive

SMILES: Cc1cc2nc(CN)c(NCc3ccccc3)n2cc1OCc1cccc(-c2ccc3c(c2)OCCO3)c1C
- IC50 [2]: 1.83 µM
- Activity ([1]; filed as antagonist): Active

SMILES: Cc1c(-c2ccccc2)cccc1-c1nc2c(s1)CNCC2
- IC50 [4]: ≤ 0.1 µM

SMILES: Cc1c(COc2ccc3nc([C@H](N)CO)c(NCc4ccccc4)n3c2)cccc1-c1ccccc1
- Activity [1]: inactive

SMILES: Cc1c(COc2ccc3nc(CN)c(NCc4cccc(-c5nn[nH]n5)c4)n3c2)cccc1-c1ccc(F)cc1
- Activity [1]: inactive

SMILES: Cc1c(COc2ccc3nc(CN)c(NC(C)c4ccccc4)n3c2)cccc1-c1ccccc1 (stereo not drawn)
- IC50 [2]: 9.33 µM
- Activity [3]: Active
- Activity ([1]; filed as antagonist): Active

SMILES: Cc1c(COc2ccc3nc(CN)c(NCc4ccccc4)n3c2)cccc1-c1ccc2c(c1)OCCO2
- IC50 [2]: 22.9 µM
- Activity ([1]; filed as antagonist): Active

SMILES: Cc1c(COc2ccc3nc(CN)c(NCc4ccccc4)n3c2)cccc1-c1ccccc1
- IC50 [2]: 10.2 µM
- Activity [3]: Active
- Activity ([1]; filed as antagonist): Active

SMILES: Cc1c(Oc2ccc3nc(CN)c(NCc4ccccc4)n3c2)cccc1-c1ccccc1
- Activity [3]: Active
- Activity ([1]; filed as antagonist): Active

SMILES: N#Cc1cncc(COc2cc(O[C@H]3CCc4c(-c5ccccc5F)cccc43)c(Cl)cc2CN2CC[C@@H](O)C2)c1
- IC50 [5]: < 0.1 µM

SMILES: CC(O)C(NC(=O)NC(CC(N)=O)c1nc(C(N)CO)no1)C(=O)O (stereo not drawn)
- IC50 [6]: 5000 µM
